From ChEMBL document CHEMBL2331324, “Synthesis and biological evaluation of guanidino analogues of roscovitine” (Eur J Med Chem, 2013)

How the values were obtained:
[1] = molecular target: Mitogen-activated protein kinase kinase kinase 7 (Homo sapiens) (UniProt O43318); assay: Inhibition of recombinant TAK1 (unknown origin) assessed as residual activity using [gamma-33P]ATP as substrate at 1 uM
Method in brief: (§1)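 Kinase panel screen with each compound at 1 µM, in duplicate. Reactions were started with [γ-33P]ATP (800 cpm/pmol) at 5, 20 or 50 µM, chosen per enzyme to be at or below its ATP Km. Reactions were stopped with phosphoric acid and spotted onto P81 filters. Results are given as residual kinase activity.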

[2] = molecular target: Mitogen-activated protein kinase 1 (Homo sapiens) (UniProt P28482); assay: Inhibition of recombinant ERK2 (unknown origin) assessed as residual activity using [gamma-33P]ATP as substrate at 1 uM
Method in brief: (§2)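 Recombinant kinase panel screened at 1 µM in duplicate. Reactions started with [γ-33P]ATP (800 cpm/pmol) at 5, 20 or 50 µM, chosen to sit at or below each enzyme's ATP Km. Stopped with phosphoric acid and spotted onto P81 filters. Result given as residual kinase activity.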

[3] = molecular target: Calcium/calmodulin-dependent protein kinase kinase 2 (Homo sapiens) (UniProt Q96RR4); assay: Inhibition of recombinant CAMKKbeta (unknown origin) assessed as residual activity using [gamma-33P]ATP as substrate at 1 uM; method in brief: as §2
[4] = molecular target: Ribosomal protein S6 kinase alpha-3 (Homo sapiens) (UniProt P51812); assay: Inhibition of recombinant RSK2 (unknown origin) assessed as residual activity using [gamma-33P]ATP as substrate at 1 uM; method in brief: as §1
[5] = molecular target: Aurora kinase B (Homo sapiens) (UniProt Q96GD4); assay: Inhibition of recombinant AURB (unknown origin) assessed as residual activity using [gamma-33P]ATP as substrate at 1 uM; method in brief: as §2
[6] = molecular target: Serine/threonine-protein kinase OSR1 (Homo sapiens) (UniProt O95747); assay: Inhibition of recombinant OSR1 (unknown origin) assessed as residual activity using [gamma-33P]ATP as substrate at 1 uM
Method in brief: (§3)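 Selectivity panel run under previously published conditions. Screened at 1 μM in duplicate. Reactions started with [γ-33P]ATP (800 cpm/pmol) at 5, 20 or 50 μM, chosen to be at or below each enzyme's ATP Km. Stopped with phosphoric acid, spotted onto P81 filters. Result expressed as residual kinase activity.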

MCF7 = assay: Cell cycle arrest in human MCF7 cells assessed as accumulation of cells in G2+M phase at 100 uM after 24 hrs by propidium iodide staining based flow cytometry relative to untreated control; type: functional
Method in brief: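 Flow cytometry on MCF7 cells given 100 µM for 24 h. About one million cells fixed in 90% methanol and rehydrated. DNA stained with propidium iodide, read at 488/575 nm (ex/em). The value is the G2+M fraction of treated cells divided by the G2+M fraction of untreated control cells.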

[7] = molecular target: Serine/threonine-protein kinase Nek2 (Homo sapiens) (UniProt P51955); assay: Inhibition of recombinant NEK2a (unknown origin) assessed as residual activity using [gamma-33P]ATP as substrate at 1 uM; method in brief: as §3
[8] = molecular target: MAP kinase-activated protein kinase 5 (Homo sapiens) (UniProt Q8IW41); assay: Inhibition of recombinant PRAK (unknown origin) assessed as residual activity using [gamma-33P]ATP as substrate at 1 uM; method in brief: as §3
[9] = molecular target: MAP kinase-activated protein kinase 3 (Homo sapiens) (UniProt Q16644); assay: Inhibition of recombinant MAPKAPK3 (unknown origin) assessed as residual activity using [gamma-33P]ATP as substrate at 1 uM; method in brief: as §3
[10] = molecular target: Tyrosine-protein kinase ZAP-70 (Homo sapiens) (UniProt P43403); assay: Inhibition of recombinant ZAP70 (unknown origin) assessed as residual activity using [gamma-33P]ATP as substrate at 1 uM; method in brief: as §1
[11] = molecular target: RAC-beta serine/threonine-protein kinase (Homo sapiens) (UniProt P31751); assay: Inhibition of recombinant PKB beta (unknown origin) assessed as residual activity using [gamma-33P]ATP as substrate at 1 uM; method in brief: as §3
[12] = molecular target: SRSF protein kinase 1 (Homo sapiens) (UniProt Q96SB4); assay: Inhibition of recombinant SRPK1 (unknown origin) assessed as residual activity using [gamma-33P]ATP as substrate at 1 uM; method in brief: as §1
[13] = molecular target: Ribosomal protein S6 kinase beta-1 (Homo sapiens) (UniProt P23443); assay: Inhibition of recombinant S6K1 (unknown origin) assessed as residual activity using [gamma-33P]ATP as substrate at 1 uM; method in brief: as §1
[14] = molecular target: Insulin receptor-related protein (Homo sapiens) (UniProt P14616); assay: Inhibition of recombinant IRR (unknown origin) assessed as residual activity using [gamma-33P]ATP as substrate at 1 uM; method in brief: as §2
[15] = molecular target: Phosphorylase kinase (Homo sapiens) (UniProt P15735+P46020+P46019+Q93100+Q16816); assay: Inhibition of recombinant PHK (unknown origin) assessed as residual activity using [gamma-33P]ATP as substrate at 1 uM; type: protein-complex assay; method in brief: as §3
[16] = molecular target: Mitogen-activated protein kinase 12 (Homo sapiens) (UniProt P53778); assay: Inhibition of recombinant p38 MAPKgamma (unknown origin) assessed as residual activity using [gamma-33P]ATP as substrate at 1 uM; method in brief: as §1
[17] = molecular target: Serine/threonine-protein kinase Sgk1 (Homo sapiens) (UniProt O00141); assay: Inhibition of recombinant SGK1 (unknown origin) assessed as residual activity using [gamma-33P]ATP as substrate at 1 uM; method in brief: as §1
[18] = molecular target: Mitogen-activated protein kinase 3 (Homo sapiens) (UniProt P27361); assay: Inhibition of recombinant ERK1 (unknown origin) assessed as residual activity using [gamma-33P]ATP as substrate at 1 uM; method in brief: as §2
[19] = molecular target: Protein kinase C alpha type (Homo sapiens) (UniProt P17252); assay: Inhibition of recombinant PKCalpha (unknown origin) assessed as residual activity using [gamma-33P]ATP as substrate at 1 uM; method in brief: as §3
[20] = molecular target: MAP kinase-interacting serine/threonine-protein kinase 1 (Homo sapiens) (UniProt Q9BUB5); assay: Inhibition of recombinant MNK1 (unknown origin) assessed as residual activity using [gamma-33P]ATP as substrate at 1 uM; method in brief: as §3
[21] = molecular target: Serine/threonine-protein kinase Nek6 (Homo sapiens) (UniProt Q9HC98); assay: Inhibition of recombinant NEK6 (unknown origin) assessed as residual activity using [gamma-33P]ATP as substrate at 1 uM; method in brief: as §3
Homo sapiens = species on record: Homo sapiens; assay: Inhibition of recombinant VEGFR (unknown origin) assessed as residual activity using [gamma-33P]ATP as substrate at 1 uM; method in brief: as §1
[22] = molecular target: Eukaryotic translation initiation factor 2-alpha kinase 3 (Homo sapiens) (UniProt Q9NZJ5); assay: Inhibition of recombinant EIF2AK3 (unknown origin) assessed as residual activity using [gamma-33P]ATP as substrate at 1 uM; method in brief: as §2
[23] = molecular target: RAC-alpha serine/threonine-protein kinase (Homo sapiens) (UniProt P31749); assay: Inhibition of recombinant PKB alpha (unknown origin) assessed as residual activity using [gamma-33P]ATP as substrate at 1 uM; method in brief: as §3
[24] = molecular target: Serine/threonine-protein kinase pim-3 (Homo sapiens) (UniProt Q86V86); assay: Inhibition of recombinant PIM3 (unknown origin) assessed as residual activity using [gamma-33P]ATP as substrate at 1 uM; method in brief: as §3

MAP kinase-activated protein kinase 3 (Homo sapiens), sequence (Q16644 whole entry, looked up): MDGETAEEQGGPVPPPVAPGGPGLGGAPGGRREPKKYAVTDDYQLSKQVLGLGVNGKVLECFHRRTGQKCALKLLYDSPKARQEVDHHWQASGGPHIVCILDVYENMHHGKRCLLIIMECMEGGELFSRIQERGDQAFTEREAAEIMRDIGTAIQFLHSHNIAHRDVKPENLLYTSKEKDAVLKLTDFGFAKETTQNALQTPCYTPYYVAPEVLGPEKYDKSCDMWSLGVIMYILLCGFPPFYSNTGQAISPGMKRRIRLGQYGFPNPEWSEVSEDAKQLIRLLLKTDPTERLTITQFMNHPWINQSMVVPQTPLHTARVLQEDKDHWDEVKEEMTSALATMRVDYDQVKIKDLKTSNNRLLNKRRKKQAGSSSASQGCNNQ
Mitogen-activated protein kinase 1 (Homo sapiens), sequence (P28482 whole entry): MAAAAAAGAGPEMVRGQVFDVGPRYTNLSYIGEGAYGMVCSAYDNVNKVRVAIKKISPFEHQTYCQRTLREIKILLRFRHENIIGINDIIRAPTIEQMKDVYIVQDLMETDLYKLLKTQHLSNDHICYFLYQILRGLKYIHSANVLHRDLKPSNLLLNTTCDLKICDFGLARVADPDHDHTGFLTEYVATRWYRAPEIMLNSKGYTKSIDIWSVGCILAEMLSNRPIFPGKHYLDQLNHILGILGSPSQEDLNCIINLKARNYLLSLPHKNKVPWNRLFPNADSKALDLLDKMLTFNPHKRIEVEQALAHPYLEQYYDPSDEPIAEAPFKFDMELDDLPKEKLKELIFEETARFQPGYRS
Serine/threonine-protein kinase OSR1 (Homo sapiens), sequence (O95747 2-527 limits assumed): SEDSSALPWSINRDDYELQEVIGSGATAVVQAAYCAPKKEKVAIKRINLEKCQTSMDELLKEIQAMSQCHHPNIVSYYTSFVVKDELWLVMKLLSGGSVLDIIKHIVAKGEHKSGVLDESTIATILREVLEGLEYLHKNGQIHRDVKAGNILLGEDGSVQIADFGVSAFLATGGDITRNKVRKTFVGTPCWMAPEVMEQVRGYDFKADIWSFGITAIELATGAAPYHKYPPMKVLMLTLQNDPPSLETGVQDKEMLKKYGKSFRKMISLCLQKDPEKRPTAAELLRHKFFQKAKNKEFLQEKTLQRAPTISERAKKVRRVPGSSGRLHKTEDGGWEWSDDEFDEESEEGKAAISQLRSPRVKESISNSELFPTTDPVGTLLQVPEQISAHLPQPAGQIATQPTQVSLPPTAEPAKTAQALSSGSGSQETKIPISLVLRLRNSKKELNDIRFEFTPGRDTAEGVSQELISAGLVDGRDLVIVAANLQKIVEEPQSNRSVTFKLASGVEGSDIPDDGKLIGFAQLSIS
MAP kinase-interacting serine/threonine-protein kinase 1 (Homo sapiens), sequence (Q9BUB5 whole entry, looked up): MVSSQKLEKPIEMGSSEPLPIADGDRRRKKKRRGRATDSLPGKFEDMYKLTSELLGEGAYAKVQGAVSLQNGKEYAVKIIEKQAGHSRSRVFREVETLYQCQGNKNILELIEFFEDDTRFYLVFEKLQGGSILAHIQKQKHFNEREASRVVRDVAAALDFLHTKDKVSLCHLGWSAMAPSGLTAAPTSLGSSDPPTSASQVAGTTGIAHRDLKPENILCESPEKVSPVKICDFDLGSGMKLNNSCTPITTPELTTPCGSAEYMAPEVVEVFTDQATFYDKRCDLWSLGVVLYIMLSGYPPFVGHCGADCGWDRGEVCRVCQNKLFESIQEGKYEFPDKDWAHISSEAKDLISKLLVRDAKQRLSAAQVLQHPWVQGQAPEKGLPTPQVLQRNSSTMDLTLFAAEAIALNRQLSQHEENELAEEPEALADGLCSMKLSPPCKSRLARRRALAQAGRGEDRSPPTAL
Calcium/calmodulin-dependent protein kinase kinase 2 (Homo sapiens), sequence (Q96RR4 2-588 limits assumed): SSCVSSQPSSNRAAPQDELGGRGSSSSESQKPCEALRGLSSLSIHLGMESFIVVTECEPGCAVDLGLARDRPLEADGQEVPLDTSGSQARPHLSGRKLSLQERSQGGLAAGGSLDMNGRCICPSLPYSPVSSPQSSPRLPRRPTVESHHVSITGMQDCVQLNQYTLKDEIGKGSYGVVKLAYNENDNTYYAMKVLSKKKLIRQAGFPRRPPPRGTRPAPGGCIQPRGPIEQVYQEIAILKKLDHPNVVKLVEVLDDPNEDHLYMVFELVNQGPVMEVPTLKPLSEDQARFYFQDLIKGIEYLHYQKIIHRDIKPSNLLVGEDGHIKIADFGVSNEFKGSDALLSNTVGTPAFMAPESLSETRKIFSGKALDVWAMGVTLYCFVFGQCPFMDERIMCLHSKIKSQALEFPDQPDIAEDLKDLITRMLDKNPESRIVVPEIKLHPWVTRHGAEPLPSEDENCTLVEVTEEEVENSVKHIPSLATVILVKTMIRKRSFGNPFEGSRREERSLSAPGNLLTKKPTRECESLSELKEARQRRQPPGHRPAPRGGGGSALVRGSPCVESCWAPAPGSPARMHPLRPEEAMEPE
Eukaryotic translation initiation factor 2-alpha kinase 3 (Homo sapiens), sequence (Q9NZJ5 whole entry): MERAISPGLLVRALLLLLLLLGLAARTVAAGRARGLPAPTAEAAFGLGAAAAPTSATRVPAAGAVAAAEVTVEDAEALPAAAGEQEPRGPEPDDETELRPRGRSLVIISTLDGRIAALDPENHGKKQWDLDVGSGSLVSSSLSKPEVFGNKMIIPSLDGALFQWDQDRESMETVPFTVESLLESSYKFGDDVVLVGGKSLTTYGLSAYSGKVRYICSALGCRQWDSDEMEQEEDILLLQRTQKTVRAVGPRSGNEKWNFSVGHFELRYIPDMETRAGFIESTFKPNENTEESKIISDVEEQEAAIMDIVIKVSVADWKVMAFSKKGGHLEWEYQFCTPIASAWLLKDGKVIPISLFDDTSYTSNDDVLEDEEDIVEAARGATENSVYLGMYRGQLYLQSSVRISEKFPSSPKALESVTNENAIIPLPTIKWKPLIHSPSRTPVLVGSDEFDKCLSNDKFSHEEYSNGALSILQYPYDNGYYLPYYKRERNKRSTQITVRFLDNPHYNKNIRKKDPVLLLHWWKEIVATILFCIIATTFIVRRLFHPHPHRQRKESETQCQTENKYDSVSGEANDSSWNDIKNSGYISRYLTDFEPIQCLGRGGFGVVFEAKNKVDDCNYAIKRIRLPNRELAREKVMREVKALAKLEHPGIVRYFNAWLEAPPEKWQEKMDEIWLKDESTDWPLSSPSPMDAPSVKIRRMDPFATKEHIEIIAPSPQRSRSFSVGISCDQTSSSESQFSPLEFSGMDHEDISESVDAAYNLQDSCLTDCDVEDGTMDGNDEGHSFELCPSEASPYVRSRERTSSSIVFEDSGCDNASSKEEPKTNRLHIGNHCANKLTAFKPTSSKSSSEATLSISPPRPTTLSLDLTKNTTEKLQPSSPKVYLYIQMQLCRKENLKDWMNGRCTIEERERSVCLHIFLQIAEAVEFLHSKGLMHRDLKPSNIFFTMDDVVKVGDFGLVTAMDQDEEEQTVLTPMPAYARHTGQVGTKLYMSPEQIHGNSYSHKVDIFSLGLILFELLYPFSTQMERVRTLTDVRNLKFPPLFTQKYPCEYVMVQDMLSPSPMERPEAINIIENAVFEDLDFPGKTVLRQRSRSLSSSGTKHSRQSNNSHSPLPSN
Mitogen-activated protein kinase kinase kinase 7 (Homo sapiens), sequence (O43318 whole entry): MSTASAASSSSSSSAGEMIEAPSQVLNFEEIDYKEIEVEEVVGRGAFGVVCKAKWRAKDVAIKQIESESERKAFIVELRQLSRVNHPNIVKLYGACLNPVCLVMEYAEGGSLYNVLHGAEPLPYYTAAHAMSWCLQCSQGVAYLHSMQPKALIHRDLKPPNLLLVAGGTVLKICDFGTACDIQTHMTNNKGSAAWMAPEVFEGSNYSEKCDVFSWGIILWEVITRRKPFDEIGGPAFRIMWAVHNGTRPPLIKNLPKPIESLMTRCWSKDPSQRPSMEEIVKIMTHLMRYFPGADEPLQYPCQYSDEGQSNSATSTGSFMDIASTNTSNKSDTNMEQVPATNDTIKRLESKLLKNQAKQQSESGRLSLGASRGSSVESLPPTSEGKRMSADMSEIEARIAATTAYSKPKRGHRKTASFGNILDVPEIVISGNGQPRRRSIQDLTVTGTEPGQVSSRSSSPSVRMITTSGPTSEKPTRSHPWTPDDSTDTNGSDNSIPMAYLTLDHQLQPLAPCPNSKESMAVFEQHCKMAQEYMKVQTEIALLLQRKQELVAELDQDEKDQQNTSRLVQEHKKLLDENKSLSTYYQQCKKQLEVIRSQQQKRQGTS
Serine/threonine-protein kinase Nek6 (Homo sapiens), sequence (Q9HC98 whole entry): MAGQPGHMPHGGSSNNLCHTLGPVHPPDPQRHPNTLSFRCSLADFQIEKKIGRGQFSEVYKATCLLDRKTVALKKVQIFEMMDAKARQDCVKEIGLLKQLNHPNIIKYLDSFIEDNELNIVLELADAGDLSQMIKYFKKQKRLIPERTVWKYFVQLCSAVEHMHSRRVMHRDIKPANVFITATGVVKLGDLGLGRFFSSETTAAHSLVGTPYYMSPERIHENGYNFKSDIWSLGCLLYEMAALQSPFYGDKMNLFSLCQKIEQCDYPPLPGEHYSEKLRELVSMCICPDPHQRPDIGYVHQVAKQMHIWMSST

CC[C@@H](CO)Nc1nc(NC(=N)N)c2ncn(C(C)C)c2n1 showed an Activity [1] of 13%, an Activity [2] of 15% and an Activity [3] of 13%. For the same compound, the Activity [4] was 71%, the Activity [5] was 70% and the Activity [6] was 16%. It also gave a Ratio (MCF7) of 1.6, an Activity [7] of 57% and an Activity [8] of 74%. It also gave an Activity [9] of 78%, an Activity [10] of 109% and an Activity [11] of 103%. The Activity [12] was 14%, the Activity [13] was 36% and the Activity [14] was 16%. For the same compound, the Activity [15] was 12%, the Activity [16] was 71% and the Activity [17] was 51%. It also gave an Activity [18] of 28%, an Activity [19] of 68% and an Activity [20] of 178%. For the same compound, the Activity [21] was 85%, the Activity (Homo sapiens) was 4% and the Activity [22] was 11%. The Activity [23] was 107% and the Activity [24] was 44%.
With CC[C@H](CO)Nc1nc(NC(=N)N)c2ncn(C(C)C)c2n1 the Activity [1] was 7%, the Activity [2] was 32% and the Activity [3] was 17%. For the same compound, the Activity [4] was 35%, the Activity [5] was 47% and the Activity [6] was 16%. The Ratio (MCF7) was 1.8, the Activity [7] was 73% and the Activity [8] was 76%. The Activity [9] was 80%, the Activity [10] was 86% and the Activity [11] was 111%. It also gave an Activity [12] of 22%, an Activity [13] of 49% and an Activity [14] of 19%. For the same compound, the Activity [15] was 14%, the Activity [16] was 77% and the Activity [17] was 60%. It also gave an Activity [18] of 50%, an Activity [19] of 71% and an Activity [20] of 173%. It also gave an Activity [21] of 95%, an Activity (Homo sapiens) of 6% and an Activity [22] of 17%. It also gave an Activity [23] of 99% and an Activity [24] of 64%.
